From PubChem BioAssay
Only some compounds are listed: those with a hit (about 2.6% of all), similar ones and a draw of the others.
PRMT1 FP inh – PRMT1 (human) inhibition, primary screen; recombinant PRMT1, activity-based probe fluorescence polarization; inhibition, % at 2.79 µM; actives 1.3% (n = 370,000);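 active = inhibition above about 21% made by adding two undisclosed values, limit read from the data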
Target sequence (Q99873 whole entry, looked up): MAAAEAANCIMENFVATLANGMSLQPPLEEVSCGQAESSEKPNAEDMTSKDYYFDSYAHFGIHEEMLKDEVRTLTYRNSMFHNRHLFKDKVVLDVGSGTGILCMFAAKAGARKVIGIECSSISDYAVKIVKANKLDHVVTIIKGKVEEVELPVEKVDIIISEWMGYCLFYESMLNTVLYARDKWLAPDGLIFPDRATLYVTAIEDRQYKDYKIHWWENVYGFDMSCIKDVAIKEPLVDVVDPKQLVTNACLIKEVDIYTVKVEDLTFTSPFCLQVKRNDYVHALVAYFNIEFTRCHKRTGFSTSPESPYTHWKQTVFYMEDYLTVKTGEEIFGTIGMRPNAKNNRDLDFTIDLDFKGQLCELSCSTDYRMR
SIAE inh – inhibitors of human sialic acid acetylesterase SIAE | SIAE FP-Rh probe binding, fluorescence polarization | inhibition, % at 9.66 µM | Q9HAT2 | actives 0.69% (n = 370,000);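 active = inhibition above a cutoff: mean of compounds within the control limits plus 3 SD of those, cut at about 17% in these data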
HTRA1 inh – inhibitors of human serine peptidase HTRA1 | Q92743 | recombinant HTRA1, FP-rhodamine activity-based probe, fluorescence polarization | inhibition, % at 5.96 µM | actives 0.5% (n = 340,000) | AID 504803; in the data active = inhibition above about 36%
ABHD4 inh – ABHD4 (mouse) inhibition, primary FP screen. Q8VD66. actives 0.54% (n = 370,000). purified mABHD4, FP-Rh probe fluorescence polarization. inhibition, % at 8.92 µM;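 active = inhibition exceeding the mean over every tested compound plus 3 SD, cut at about 30% in these data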
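system = mouse ABHD4 enzyme, wild type | medium = HEPES pH 7.0, NaCl, Pluronic buffer | also added = FP-Rh probe | incubation = Enzyme–compound pre-incubation 45 min, then probe 60 min, both 25 °C | technique = fluorescence polarization, excitation 525 nm, emission 598 nm, BODIPY TMR filters | controls = S159A mutant high control, sample median low control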
TCR CD3 inh – human TCR-CD3 binding inhibition; TAMRA-labeled TCR probe fluorescence, biochemical; inhibition, % at 9.4 µM; actives 0.37% (n = 360,000); AID 651800; in the data active = inhibition above about 19%;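 note: recombinant mutant TCR 2C K166C tagged with TAMRA read by polarization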
Numbers stand for hits; - = inactive; . = no result shown; ! = not active in a repeat.

SMILES | PRMT1 FP inh | SIAE inh | HTRA1 inh | ABHD4 inh | TCR CD3 inh
C[C@H](CO)N1C[C@H](C)[C@@H](CN(C)Cc2ccc(C(=O)O)cc2)Oc2ccc(NS(=O)(=O)c3cn(C)cn3)cc2C1=O | - | - | - | - | -
Cc1cc(C(=O)OCC(=O)Nc2c(Cl)cccc2Cl)c(C)o1 | - | - | - | - | -
Cc1cccn2c(=O)nc(SCC(=O)N3CCC(C)CC3)nc12 | - | - | - | - | -
COc1ccccc1-c1nnc2n1N=C(c1ccc(O)c(O)c1)CS2 | . | . | 43.2 | . | .
O=C1Nc2cc(Cl)ccc2Nc2cscc21 | 23.1 | - | - | - | -
COc1cc(CNC(=O)c2cnccn2)cc(OC)c1 | - | - | - | - | -
Cc1ccc(Nc2nc(-c3ccccc3)c(CC(=O)O)s2)cc1 | - | - | - | - | -
Cc1ccc(C(=O)NCCc2sc(C)nc2C)cc1 | 23.4 | - | - | - | -
CC(C)=CCC/C(C)=C/CNC(=O)C[C@H]1C[C@H](C(=O)N2CCCCC2)[C@@]2(C)c3[nH]c4cc(-c5ccco5)ccc4c3CCN2C1=O | 24 | - | - | - | -
CC(=O)c1cccc(S(=O)(=O)NC2CC2)c1 | 23.0 | - | - | - | -
CCOC(=O)c1c(C)[nH]c(C=Nc2ccc(OC)cc2)c1O | 22 | - | - | - | -
CCOC(=O)NNC(=O)CCn1c2c(c3ccccc31)CCCC2 | - | - | - | - | -
c1ccc(C2=NNC(=NC3CC3)SC2)cc1 | 65 | - | - | - | -
CCOC(=O)C1(C(=O)OCC)COC(=O)C1CN1Cc2cc3ccccc3nc2C1 (stereo unspecified) | 23 | - | - | - | -
O=C(Nc1ccccc1)c1nc[nH]c1C(=O)NCCN(CCNC(=O)c1[nH]cnc1C(=O)Nc1ccccc1)CCNC(=O)c1[nH]cnc1C(=O)Nc1ccccc1 | - | - | - | - | -
O=C(NCCc1ccccc1Cl)[C@@H]1CCCN1C(=O)[C@@H](NS(=O)(=O)c1ccc(F)cc1F)C1CCCCC1 | - | - | . | - | -
Cc1ccc(NC2=C/C(=N\S(=O)(=O)c3cccs3)c3ccccc3C2=O)c(C)c1 | . | . | 53 | . | .
CCOC(=O)C1=C(C)c2ccccc2N(C(=O)OC)C1(C)C(=O)OCC (stereo unspecified) | 24 | - | - | - | -
C[C@H](CO)N1C[C@H](C)[C@@H](CN(C)C(=O)Nc2cccc(C(F)(F)F)c2)OCc2cn(nn2)CCCC1=O | - | - | . | - | -
C[C@@H]1CCCCO[C@H](CN(C)Cc2ccc(Cl)c(Cl)c2)[C@H](C)CN([C@@H](C)CO)C(=O)c2cc(NC(=O)Nc3ccc(F)cc3)ccc2O1 | - | - | - | - | -
COc1cccc(CNC(=O)[C@H]2CCCN2C(=O)[C@H]2CCCN2C(=O)c2ccc(OC(F)(F)F)cc2)c1 | - | - | . | - | -
Cc1cc(C)c(OCC(=O)Nc2nnc(C3CC3)s2)c(C)c1 | - | - | - | - | -
C=C1C(=O)[C@]23C[C@H]1CC[C@H]2[C@]1(C)CCC[C@@](C)(C(=O)OC)[C@H]1C[C@@H]3O | 24.4 | - | . | - | .
O=C(O)CCC(=O)Nc1ccc(SSc2ccc(NC(=O)CCC(=O)O)cc2)cc1 | 92 | - | - | - | -
CC1Cn2c(nc3sc4c(c3c2=O)CC(C)(C)OC4)N1CCO (stereo unspecified) | - | - | - | - | -
SMILES | PRMT1 FP inh | SIAE inh | HTRA1 inh | ABHD4 inh | TCR CD3 inh
CCN(C(=O)COC(=O)c1cc(-c2ccc(C)o2)nc2ccccc12)C1CCS(=O)(=O)C1 (stereo unspecified) | 23 | - | - | - | -
Nc1c(C(=O)N/N=C/c2cccnc2)oc2nc(-c3ccccc3)cc(-c3ccco3)c12 | - | - | . | - | -
O=C(CNS(=O)(=O)c1cccc2nsnc12)NCCc1ccccc1 | - | - | - | - | -
Cc1ccc(S(=O)(=O)N2CCCCC2)cc1NC(=O)CCc1nc2ccccc2c(=O)[nH]1 | 21.7 | - | - | - | -
N#CC1(NC(=O)Cn2cc(C(F)(F)F)cc(Cl)c2=O)CCCCC1 | - | - | - | - | -
COC(=O)Cc1nnn2c1[C@H](C)[C@H](c1ccccc1Br)OC[C@@H]2c1ccccc1 | - | - | . | - | -
Cc1onc(-c2ccccc2Cl)c1C(=O)NCCn1c(C)cc2ccccc21 | . | . | 48 | . | .
CC(C)C1N=C2c3ccccc3N=C(SCc3cc(=O)n4cc(Cl)ccc4n3)N2C1=O (stereo unspecified) | - | 19.2 | - | - | -
CC(=Nc1ccc(C)cc1)c1sc2ccccc2c1O | 24.5 | - | - | - | -
COc1ccc(-n2sc3ccc(F)cc3c2=O)cc1 | 86.8 | - | - | - | -
COc1cc(/C=C(\NC(=O)c2ccccc2)C(=O)Nc2nccs2)ccc1OC(C)=O | - | - | - | - | -
O=C(O)CCCCCn1c(SCC(=O)N2CCCC2)nc2ccsc2c1=O | - | - | - | - | -
COc1ccc(-c2nc3ccccc3c(=O)n2NC(=S)N(C)C)cc1 | 24 | - | - | - | -
C/C(=N\NC(=O)c1ccc(N2CCCC2=O)cc1)c1ccccc1 | - | - | - | - | -
Cc1ccc(N2CCN(C(=S)c3ccc(-c4cccc([N+](=O)[O-])c4)o3)CC2)cc1 | 24 | - | - | - | -
N#Cc1ccc(OCC(=O)NC2=NCCS2)cc1 | 27 | - | - | - | -
CC(=O)OCC1=C(C(=O)O)N2C(=O)C(NC(=O)c3ccc(F)cc3)C2SC1 (stereo unspecified) | 24 | - | - | - | -
O=C(O)c1cc(S(=O)(=O)Nc2ccc3oc(=O)sc3c2)ccc1O | 86 | - | . | - | -
COCC#Cc1cnc2c(c1)C(=O)N([C@@H](C)CO)C[C@H](C)[C@H](CN(C)C(=O)c1ccc3c(c1)OCO3)O2 | - | - | . | - | -
O=C1c2cccc3c([N+](=O)[O-])ccc(c23)C(=O)N1Cc1cccnc1 | 21 | - | - | - | -
CC(C)c1nc(N(C)S(C)(=O)=O)nc(-c2ccc(F)cc2)c1/C=C/[C@H](O)C[C@@H](O)CC(=O)O | - | - | . | - | .
c1ccc(OCCNc2ccn3nc(-c4ccccc4)cc3n2)cc1 | - | - | . | - | -
O=c1[nH]c2cc3c(cc2cc1C(c1nnnn1C1CCCCC1)N1CCSCC1)OCCO3 (stereo unspecified) | 22.2 | - | - | - | -
O=C(CNc1ccc2c(c1)OCO2)N/N=C\c1ccccc1Cl | 22 | - | - | - | -
COc1cccc(C(=O)N[C@H](C(=O)N2CCC[C@H]2C(=O)NC2CCCC2)C2CCCCC2)c1 | - | - | . | - | -
CC(=O)c1ccc(OCC(=O)NC2CCCCCC2)cc1 | - | - | - | - | -
CC1CCCCC1NC(=O)C1CCC(CNS(=O)(=O)c2ccc3c(c2)C(C)(C)C(=O)N3C)CC1 (stereo unspecified) | - | - | . | - | -
Cc1ccc(C(=O)Nc2nc3ccccc3c(=O)s2)cc1 | 59.3 | - | - | - | -
CCCOC(=O)c1c(N)sc2c1CCC2 | - | - | - | - | -
